Assay results from ChEMBL document CHEMBL3351751, “Tricyclic pyrazoles part 7. Discovery of potent and selective dihydrothienocyclopentapyrazole derived CB2 ligands” (Eur J Med Chem, 2014).
Active and inactive are the calls of the source. No cut-off for these calls is given here.

Key:
Cannabinoid receptor 1 = Cannabinoid receptor 1 (Mus musculus, UniProt P47746); assay: Displacement of [3H]-CP55940 from CD1 mouse brain (minus cerebellum) CB1 receptor by liquid scintillation counting; assay type: tissue-based
Method in brief: (§1)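 Male CD1 mouse tissue homogenised in ice-cold TME buffer (50 mM Tris–HCl, 1 mM EDTA, 3.0 mM MgCl2, pH 7.4); membranes (30–80 µg protein) incubated with 0.5–1 nM [3H]-CP-55,940, 1 h, 30 °C, with 5 mg/mL fatty acid-free BSA. Non-specific binding with 1 µM CP-55,940. GF/C filtration. Triplicate, ≥5 independent experiments; IC50 by sigmoid fit converted to Ki.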

Cannabinoid receptor 2 = Cannabinoid receptor 2 (Mus musculus, UniProt P47936); assay: Displacement of [3H]-CP55940 from CD1 mouse spleen CB2 receptor by liquid scintillation counting; method in brief: as §1
Mus musculus = species: Mus musculus; assay: Selectivity ratio of Ki for CD1 mouse brain (minus cerebellum) CB1 receptor to Ki for CD1 mouse spleen CB2 receptor; assay type: tissue-based
[1] = target: Cannabinoid receptor 2 (Homo sapiens) (UniProt P34972); assay: Inhibition of CB2 receptor in HL60 cells assessed as inhibition of ERK1/2 phosphorylation after 15 mins by Western blotting analysis; assay type: cell-based; details: HL-60
Sequence of Cannabinoid receptor 2 (Homo sapiens) (P34972 whole entry): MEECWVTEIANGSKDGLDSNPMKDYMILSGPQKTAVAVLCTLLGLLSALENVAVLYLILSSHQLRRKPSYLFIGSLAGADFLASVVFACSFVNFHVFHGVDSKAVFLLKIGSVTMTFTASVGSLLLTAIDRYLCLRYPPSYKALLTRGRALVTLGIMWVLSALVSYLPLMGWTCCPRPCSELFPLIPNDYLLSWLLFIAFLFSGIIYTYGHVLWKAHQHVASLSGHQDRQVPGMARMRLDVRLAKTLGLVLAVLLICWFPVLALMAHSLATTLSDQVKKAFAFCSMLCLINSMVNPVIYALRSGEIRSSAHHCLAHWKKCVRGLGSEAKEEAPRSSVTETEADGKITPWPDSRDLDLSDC

Sequence of Cannabinoid receptor 2 (P47936 whole entry): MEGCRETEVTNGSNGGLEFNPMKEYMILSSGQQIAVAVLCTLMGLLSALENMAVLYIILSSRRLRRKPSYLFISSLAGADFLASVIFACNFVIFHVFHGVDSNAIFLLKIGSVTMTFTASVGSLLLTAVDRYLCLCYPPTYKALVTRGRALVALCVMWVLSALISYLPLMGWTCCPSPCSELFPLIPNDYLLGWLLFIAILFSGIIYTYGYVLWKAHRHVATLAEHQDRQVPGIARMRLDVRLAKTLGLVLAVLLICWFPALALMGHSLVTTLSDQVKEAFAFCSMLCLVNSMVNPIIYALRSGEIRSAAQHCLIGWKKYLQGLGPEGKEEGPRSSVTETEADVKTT
Sequence of Cannabinoid receptor 1 (P47746 whole entry): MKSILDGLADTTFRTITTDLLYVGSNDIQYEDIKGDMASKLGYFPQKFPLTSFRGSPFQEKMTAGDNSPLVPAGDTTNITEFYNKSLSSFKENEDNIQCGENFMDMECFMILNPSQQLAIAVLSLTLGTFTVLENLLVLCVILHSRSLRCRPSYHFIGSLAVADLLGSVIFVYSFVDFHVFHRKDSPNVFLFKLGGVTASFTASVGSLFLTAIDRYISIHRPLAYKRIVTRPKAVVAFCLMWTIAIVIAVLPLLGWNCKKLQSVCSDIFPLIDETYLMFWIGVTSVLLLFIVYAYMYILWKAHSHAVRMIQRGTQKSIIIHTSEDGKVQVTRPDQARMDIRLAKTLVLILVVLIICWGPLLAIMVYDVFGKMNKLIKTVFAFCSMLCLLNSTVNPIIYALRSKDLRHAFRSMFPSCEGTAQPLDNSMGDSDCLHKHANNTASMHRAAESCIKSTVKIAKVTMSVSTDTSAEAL

Row | Compound | Ki (Cannabinoid receptor 1) [nM] | Ki (Cannabinoid receptor 2) [nM] | Ratio Ki (Mus musculus) | inhibition [1]
1 | Cc1cc2c(s1)Cc1c(C(=O)NC3CCCCC3)nn(-c3ccc(Cl)cc3Cl)c1-2 | 447 | 7.2 | 62.1 | Active
2 | Cc1cc2c(s1)Cc1c(C(=O)NN3CCCCC3)nn(-c3ccc(Cl)cc3Cl)c1-2 | 440 | 2.3 | 191 | Active
3 | Cc1ccc(Cn2nc(C(=O)NC3C[C@@H](C)CC[C@@H]3C(C)C)c3c2-c2c(C)csc2C3)cc1 (stereo partly specified) | 160 | 2.7 | 59.3 | Active
4 | Cc1ccc(Cn2nc(C(=O)NN3CCCCC3)c3c2-c2c(C)csc2C3)cc1 | 377 | 125 | 3 | Active
5 | Cc1ccc(Cn2nc(C(=O)NC3C[C@@H](C)CC[C@@H]3C(C)C)c3c2-c2cc(C)sc2C3)cc1 (stereo partly specified) | 180 | 4.8 | 37.5 | Active
6 | Cc1ccc(Cn2nc(C(=O)NN3CCCCCC3)c3c2-c2c(C)csc2C3)cc1 | 1280 | 69 | 18.5 | Active
7 | Cc1csc2c1-c1c(c(C(=O)NN3CCCCCC3)nn1-c1ccc(Cl)cc1Cl)C2 | 3800 | 321 | 11.8 | Active
8 | Cc1cc2c(s1)Cc1c(C(=O)NN3CCCC3)nn(-c3ccc(Cl)cc3Cl)c1-2 | 1390 | 38.3 | 36.2 | Active
9 | Cc1csc2c1-c1c(c(C(=O)NN3CCOCC3)nn1-c1ccc(Cl)cc1Cl)C2 | 4700 | 747 | 6.3 | Active
10 | Cc1ccc(Cn2nc(C(=O)NC3CCCCC3)c3c2-c2c(C)csc2C3)cc1 | 1980 | 191 | 10.4 | Active
11 | Cc1cc2c(s1)Cc1c(C(=O)NC3C[C@@H](C)CC[C@@H]3C(C)C)nn(-c3ccc(Cl)cc3Cl)c1-2 (stereo partly specified) | 6.5 | 5.1 | 1.3 | Active
12 | Cc1csc2c1-c1c(c(C(=O)NC3CCCCC3)nn1-c1ccc(Cl)cc1Cl)C2 | 3080 | 501 | 6.1 | Active
13 | Cc1csc2c1-c1c(c(C(=O)NC3C[C@@H](C)CC[C@@H]3C(C)C)nn1-c1ccc(Cl)cc1Cl)C2 (stereo partly specified) | 3260 | 6.7 | 486 | Active
14 | Cc1c(C(=O)c2cccc3ccccc23)c2cccc3c2n1[C@H](CN1CCOCC1)CO3 | – | – | – | Active
15 | Cc1csc2c1-c1c(c(C(=O)NC3C(C)(C)C4CC[C@@]3(C)C4)nn1-c1ccc(Cl)cc1Cl)C2 (stereo partly specified) | 2240 | 5.3 | 424 | Active
16 | Cc1csc2c1-c1c(c(C(=O)NN3CCCCC3)nn1-c1ccc(Cl)cc1Cl)C2 | 3920 | 578 | 6.8 | Active
17 | Cc1ccc(Cn2nc(C(=O)NN3CCOCC3)c3c2-c2c(C)csc2C3)cc1 | 4500 | 1760 | 2.6 | Active
18 | Cc1ccc(Cn2nc(C(=O)NC3C(C)(C)C4CC[C@@]3(C)C4)c3c2-c2c(C)csc2C3)cc1 (stereo partly specified) | 420 | 2.4 | 175 | Active
19 | Cc1cc2c(s1)Cc1c(C(=O)NN3CCCCCC3)nn(-c3ccc(Cl)cc3Cl)c1-2 | 442 | 1.1 | 402 | Active
20 | Cc1ccc(Cn2nc(C(=O)NN3CCCC3)c3c2-c2c(C)csc2C3)cc1 | 4500 | 515 | 8.7 | Active
21 | Cc1csc2c1-c1c(c(C(=O)NN3CCCC3)nn1-c1ccc(Cl)cc1Cl)C2 | 4730 | 817 | 5.8 | Active
